Bioassay records from PubChem BioAssay.
An excerpt weighted towards active compounds, which were near 2.3% of everything screened.
EWS-Fli inh: blocks EWS/Fli oncoprotein-driven transcription | A673 NR0B1-luciferase reporter, viability-normalised | inhibition, % at 12.6 µM | actives 0.67% (n = 350,000) | AID 651661;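 active = mean inhibition of at least 50% after viability correction, with every replicate also passing that limit; inconclusive = mean reaches 50% but only one of two replicates passes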;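 also: firefly luciferase signal divided by Alamar Blue viability fluorescence both relative to DMSO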
PGC1a acetyl inh: modulators of PGC1a acetylation. U2OS PGC1a acetylation, AlphaScreen anti-acetyl-lysine; with virally co-expressed GCN5 acetyltransferase. inhibition, % at 15.6 µM. actives 0.17% (n = 350,000). AID 651687;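 active = every replicate shows inhibition of at least 40%; inconclusive = mean inhibition at least 40% but some replicate below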
PAX8 inh HTS: inhibitors of PAX8 transcriptional activity in RMG-I cells; RMG-I TPO-luciferase reporter, SteadyGlo, 24 h; inhibition, % at 12.6 µM; actives 1.2% (n = 360,000); AID 652154;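 active = mean replicate inhibition at least 60% with every replicate also reaching 60%; inconclusive = only one of the two criteria is met; inactive = mean below 60% and not all replicates reaching 60%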;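 also: luciferase light reporting Pax8 driven TPO promoter activity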
FN deposit inh: fibronectin deposition inhibition | AH1F fibroblasts, Alexa488-fibronectin deposition fluorescence, overnight | inhibition, % at 12.6 µM | actives 0.086% (n = 350,000) | AID 743247;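 active = mean inhibition across replicates of 30% or more, regardless of how many single replicates reach that level; inconclusive = mean under 30% yet at least half of replicates reach 30%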
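Schedule: 1 h cell adhesion before compound, then overnight fibronectin incubation; test system: AH1F fibroblast monolayer depositing Alexa488-labelled fibronectin into matrix; quantity: 10000 AH1F cells per well; probe or stimulus: fluorescent fibronectin at 24 nM final; signal: fluorescence, ex 485 nm, em 525 nm; evaluation: percent inhibition as loss of matrix-bound fibronectin fluorescence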
CFTR F508del cor: CFTR F508del correction in bronchial cells; AID 720511; CFBE cells, YFP halide quenching; stimulated with forskolin plus potentiator P3; % fluorescence drop versus neutral controls; activity (quench increase), % at 7.58 µM; actives 0.36% (n = 350,000);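 active = mean added fluorescence quench of at least 8% versus neutral control, with both replicates also reaching 8%; inconclusive = only one of the mean or replicate conditions met; inactive = mean below 8% and not both replicates reaching 8%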;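 also: cells transiently co-express mutant CFTR-F508del with the halide-sensitive YFP; corrector assay measuring rescue of mutant channel to the surface after 24 h compound exposure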
Env fusion inh: blocks HIV Env-driven cell-cell fusion; inhibition, % at 12.3 µM; AID 651610; actives 1.1% (n = 360,000); HeLa-JRFL Env/CEM21 cell fusion, luciferase;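 active = mean replicate inhibition score of at least 50 and every replicate individually at or above 50; inconclusive = only one of the two criteria met; inactive = mean below 50 and not all replicates reaching 50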
A number is an active result.

For C=CCOC(=O)[C@H]1[C@@H]2C(=O)O[C@@H](c3ccccc3)[C@@H](c3ccccc3)N2[C@@H](c2ccc(OCCOC(=O)[C@H]3C[C@H]4C(=O)N[C@@H](Cc5ccccc5)C(=O)N4[C@H]3c3ccc(O)cc3)cc2)[C@]12C(=O)Nc1ccc(I)cc12 the results were EWS-Fli inh inactive, PAX8 inh HTS inactive, CFTR F508del cor inactive and Env fusion inh inactive.
C[C@H]1CN([C@@H](C)CO)C(=O)c2cccc(NS(=O)(=O)c3ccc(Cl)cc3)c2O[C@@H]1CN(C)Cc1ccncc1 was read as EWS-Fli inh inactive, PGC1a acetyl inh inactive, PAX8 inh HTS inactive and CFTR F508del cor inactive.
For C[C@H](CO)N1C[C@H](C)[C@@H](CN(C)C(=O)NC2CCCCC2)OCCCC[C@H](C)Oc2ccc(NC(=O)Nc3ccc(C(F)(F)F)cc3)cc2C1=O the results were EWS-Fli inh inactive, PGC1a acetyl inh inactive, PAX8 inh HTS inactive, CFTR F508del cor inactive and Env fusion inh inactive.
`O=C(NCCc1ccccc1)c1ccc2c(c1)OCO2` gave EWS-Fli inh 73, PAX8 inh HTS inactive, FN deposit inh inactive, CFTR F508del cor inactive and Env fusion inh inactive.
`CCCCOCCCNc1ncnc2c1[nH]c1ccccc12` gave FN deposit inh inactive and Env fusion inh 88.
For O=C(C[C@@H]1C/C=C/CC[C@@H](Cc2ccc(F)cc2)C(=O)O[C@H](c2ccccc2)CNC1=O)NCCO the results were EWS-Fli inh inactive, PAX8 inh HTS inactive, FN deposit inh inactive, CFTR F508del cor inactive and Env fusion inh 83.
CCNC(=O)C[C@H]1CC[C@H]2[C@H](COc3ccc(NC(=O)c4cccc(C(F)(F)F)c4)cc3C(=O)N2C)O1 was read as EWS-Fli inh inactive, PGC1a acetyl inh inactive, PAX8 inh HTS inactive, FN deposit inh inactive, CFTR F508del cor inactive and Env fusion inh inactive.
`O=C(COn1nnc2ccc(Cl)cc21)NC12CC3CC(CC(C3)C1)C2` gave PGC1a acetyl inh 84.7 and Env fusion inh inconclusive.
Screening COc1ccc(S(=O)(=O)NNC(=O)C2Cc3c(ccc4ccccc34)O2)cc1 (stereo unspecified) returned PGC1a acetyl inh inactive, PAX8 inh HTS inactive and Env fusion inh 84.7.
Screening COc1ccc(C(=O)Nc2nc3ccccc3s2)cc1 returned EWS-Fli inh 61, PAX8 inh HTS inactive, FN deposit inh inactive, CFTR F508del cor inactive and Env fusion inh inactive.
Screening Cc1ccc(S(=O)(=O)N(C)C[C@@H]2OCCCC[C@H](C)Oc3ccc(NC(=O)c4ccccc4)cc3C(=O)N([C@H](C)CO)C[C@H]2C)cc1 returned EWS-Fli inh inactive, PGC1a acetyl inh inactive, PAX8 inh HTS inactive, FN deposit inh inactive, CFTR F508del cor inactive and Env fusion inh inactive.
Screening C/C=C/c1ccc2c(c1)O[C@@H](CN(C)C(=O)C1CCCCC1)[C@@H](C)CN([C@@H](C)CO)S2(=O)=O returned EWS-Fli inh inactive, PGC1a acetyl inh inactive, PAX8 inh HTS inactive, CFTR F508del cor inactive and Env fusion inh inactive.
COc1cc(/C=C/C(=O)OCC(=O)NC(=O)NC(C)C)ccc1O was read as EWS-Fli inh inactive, PGC1a acetyl inh inactive, PAX8 inh HTS inactive, FN deposit inh inactive, CFTR F508del cor inactive and Env fusion inh 57.
`COc1cccc(NC(=O)N2C[C@@H](O)COC[C@H]3O[C@H](CC(=O)NCCCN4CCOCC4)CC[C@@H]32)c1` gave PGC1a acetyl inh inactive, FN deposit inh inactive and CFTR F508del cor inactive.
C[C@@H]1CCCCO[C@@H](CN(C)C(=O)Nc2ccc(F)cc2)[C@@H](C)CN([C@H](C)CO)C(=O)c2cc(NS(=O)(=O)c3ccc(Cl)cc3)ccc2O1 was read as EWS-Fli inh inactive, PGC1a acetyl inh inactive, PAX8 inh HTS inactive, FN deposit inh inactive, CFTR F508del cor inactive and Env fusion inh inactive.
Screening CCCCCCN(C(=O)CCCCCN1C(=O)NC(c2ccc(-c3ccccc3)cc2)C(C(=O)OCc2ccccc2)=C1C)C(C(=O)NCCCC)c1ccccn1 (stereo unspecified) returned EWS-Fli inh inactive, PAX8 inh HTS 80, FN deposit inh inactive, CFTR F508del cor inactive and Env fusion inh inactive.
`Cc1ccc(C(=O)OCc2ccc3c(c2)OCO3)cc1S(=O)(=O)N1CCCCC1` gave PGC1a acetyl inh inactive and Env fusion inh 55.
CN(C)C(=O)c1ccc(-c2ccc([C@H]3[C@@H](CO)N4CCCCN(C(=O)C5CCC5)C[C@@H]34)cc2)cc1 was read as EWS-Fli inh inactive, PGC1a acetyl inh inactive, PAX8 inh HTS inactive and CFTR F508del cor inactive.
`CN(C)C(=S)SCC(=O)Nc1ccc(Cl)cc1Cl` gave EWS-Fli inh 75.1, PAX8 inh HTS inactive and Env fusion inh inactive.
CCn1c(C)nc2cc(C(=O)NN=Cc3ccc([N+](=O)[O-])cc3)ccc21 was read as EWS-Fli inh inactive, PAX8 inh HTS inactive, FN deposit inh 31 and CFTR F508del cor inactive.
CC(C)C#Cc1cnc2c(c1)C(=O)N([C@@H](C)CO)C[C@H](C)[C@@H](CN(C)C(=O)Nc1ccccc1)O2 was read as EWS-Fli inh inactive, PGC1a acetyl inh inactive, FN deposit inh inactive, CFTR F508del cor inactive and Env fusion inh inactive.
`O=C(CN1C(=O)c2ccccc2S1(=O)=O)c1cccc(Br)c1` gave EWS-Fli inh inactive, PGC1a acetyl inh inactive, PAX8 inh HTS inactive, FN deposit inh inactive, CFTR F508del cor inactive and Env fusion inh inactive.
Screening O=C(CSc1nc2ccccc2s1)NCCOc1ccccc1 returned EWS-Fli inh inactive, PGC1a acetyl inh inactive, PAX8 inh HTS 93, FN deposit inh inactive and CFTR F508del cor inactive.
Screening CCCC(=O)Nc1ccc2c(c1)C(=O)N(C)C[C@@H](OC)[C@H](C)CN(C(=O)Cc1ccccn1)[C@H](C)CO2 returned EWS-Fli inh inactive, PGC1a acetyl inh inactive, PAX8 inh HTS inactive, FN deposit inh inactive, CFTR F508del cor inactive and Env fusion inh inactive.
`CCS(=O)(=O)N1CC(=O)N2[C@@H](CO)[C@H](c3ccc(C#CCC(C)C)cc3)[C@@H]2C1` gave EWS-Fli inh inactive, PGC1a acetyl inh inactive, PAX8 inh HTS inactive and CFTR F508del cor inactive.
For Cc1cc(N2CCN(C)CC2)ccc1NC(=O)c1c2c(nc3ccccc13)CCN(Cc1ccccc1)C2 the results were PGC1a acetyl inh 69.4.
CCNC(=O)C[C@H]1CC[C@@H]2[C@H](COC[C@@H](O)CN2C(=O)Nc2c(C)noc2C)O1 was read as EWS-Fli inh inactive, PGC1a acetyl inh inactive, PAX8 inh HTS inactive, FN deposit inh inactive and CFTR F508del cor inactive.
`C[C@H](CO)N1C[C@H](C)[C@H](CN(C)Cc2ccccc2)OCc2ccccc2-c2ccccc2C1=O` gave EWS-Fli inh 69.7, PGC1a acetyl inh inactive, FN deposit inh inactive and CFTR F508del cor inactive.
`Cc1c(C(=O)OCCOC(C)C)[nH]c2c1C(=O)CC(c1ccco1)C2` (stereo unspecified) gave PGC1a acetyl inh inactive.
Screening O=c1ccc2c(-c3ccccc3)c3ccc(O)cc3oc-2c1 returned EWS-Fli inh inactive, PGC1a acetyl inh inactive, PAX8 inh HTS inactive, FN deposit inh inactive, CFTR F508del cor 58 and Env fusion inh inactive.
C[C@@H]1CN([C@@H](C)CO)C(=O)c2cc(NS(=O)(=O)c3ccc(Cl)cc3)ccc2O[C@@H](C)CCCCO[C@H]1CN(C)Cc1ccccc1 was read as EWS-Fli inh inactive, PGC1a acetyl inh inactive, PAX8 inh HTS inactive, FN deposit inh inactive, CFTR F508del cor inactive and Env fusion inh inactive.
